Measurements reported in paper PMC7616001 (Journal of medicinal chemistry, 2022).
“Also recorded” adds a separate entry of the source.

Tests used:
[1] = system: A2780; test: MTT assay, 72 h continuous exposure, A2780 cells; type: cell-based, human
How it was run: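 Ovarian lines grown in RPMI with 10% FBS and 1% penicillin/streptomycin; A2780Cis kept on 2 μM cisplatin 3 days each week. HeLa grown in DMEM with the same supplements. 3 × 10^3 cells/well, overnight, then serial dilutions of DMSO stocks (final DMSO ≤0.1%); cisplatin stock in PBS. 72 h continuous exposure, MTT 0.5 mg/mL 3 h, formazan in DMSO, A570 normalised to untreated. IC50 from curves; ≥3 independent experiments.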

[2] = system: mitochondrial Ca^2+ level in HeLa cells; test: Mitochondrial Ca2+ level, Rhod-2 AM imaging; type: cell-based, human; details: 20 μM
[3] = system: IRE1α, ATF6, p-elF2α, unfolded proteins in HeLa cells; test: Western blot of polyubiquitinated proteins and ER-stress marker proteins; type: cell-based, human; details: 24 h
How it was run: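 HeLa cells, about 2 × 10^6 at 80–90% confluency, were treated for 24 h with test compound at 10, 20 or 40 μM, with celastrol as positive control. RIPA lysates with protease inhibitors were heated in Laemmli buffer (90 °C, 10 min), resolved on 10/12% SDS-PAGE and transferred to PVDF. Membranes were blocked in 2% milk and probed overnight at 4 °C with primary antibodies (1:1000), then with HRP secondary antibodies.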

[4] = system: HeLa cells; test: Intracellular distribution between nucleus and cytoplasm, ICP-MS; type: cell-based, human; details: 10 μM, 24 h exposure
How it was run: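 5 × 10^6 HeLa per 100 mm plate, grown overnight. Exposed 24 h to 10 μM test compound, with 10 μM cisplatin as comparator. PBS‑washed, trypsinised, counted. Nuclear and cytoplasmic fractions isolated with a commercial kit. Protein measured by BCA assay, metal by ICP‑MS. Three experiments of ≥3 replicates.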

[5] = Octanol-water partition coefficient, shake-flask method; type: physicochemical; details: 100 mM NaCl, 37 °C, Ru by ICP-MS
How it was run: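 Shake‑flask partition. Octanol‑saturated water and water‑saturated octanol prepared beforehand by shaking a 1:1 octanol/water mixture for 24 h, then separating the layers.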

[6] = Stability in DMSO and aqueous media by 1H NMR; type: physicochemical; details: up to 48 h
How it was run: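 About 2 mM test compound in DMSO-d6 was mixed with 666 mM NaCl in D2O to give 100 mM NaCl final in DMSO/D2O (85/15, v/v). 1H NMR spectra were recorded at regular intervals up to 48 h.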

[7] = Reversible aquation and anation by 1H NMR; type: physicochemical; details: DMSO/D2O without NaCl, within 10 min
How it was run: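 1H NMR in DMSO/D2O. At 10 min, 666 mM NaCl in D2O added to give 100 mM NaCl in DMSO/D2O (85:15 v/v). Spectra recorded at regular intervals up to 60 min.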

[8] = system: zebrafish embryos; test: Zebrafish embryo toxicity and viability analysis; type: in vivo, zebrafish (Danio rerio)
How it was run: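 Wild‑type embryos, ten per 5 mL E3. Test compound at final 20, 30 or 40 μM, diluted from a 5 mM DMSO stock; DMSO vehicle at 10 μL/mL. Exposure from 26 hpf to 72 hpf at 28 °C, then scored for viability and morphology.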

[9] = system: acidic vesicular organelles in HeLa cells; test: Acridine orange assay; type: cell-based, human; details: HeLa, 10, 20, 40 μM, 24 h
How it was run: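 HeLa cells in 35 mm dishes exposed to test compound at 10, 20 or 40 μM for 24 h, or rapamycin (1 μM, 24 h) as reference. Medium replaced with FBS-free medium containing 1 μM acridine orange for 25 min in the dark (37 °C, 5% CO2). Cells washed with PBS and overlaid with phenol red-free DMEM (4% FBS) for imaging.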

[10] = system: HeLa cells; test: Trypan blue dye exclusion cell proliferation assay; type: cell-based, human
How it was run: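 HeLa seeded in 24‑well plates. Next day, some wells trypsinised, stained with trypan blue and live cells counted by hemocytometer as the 0 h value. Remaining wells left untreated or dosed at various concentrations. Viable cells counted at 24, 48, 72, 96 and 120 h and plotted against time.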

[11] = system: mitochondria of HeLa cells; test: Mitochondrial morphology, confocal imaging of mito-GFP HeLa cells; type: cell-based, human; details: 1/2 × IC50/24h (20 μM)
[12] = system: genomic DNA of HeLa cells; test: Metalation of genomic DNA, ICP-MS; type: cell-based, human; details: 20 μM, 24 h exposure
[13] = system: LC3-II/LC3-I in HeLa cells; test: Western blot of autophagy marker proteins; type: cell-based, human; details: 24 h
How it was run: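 ~2 million HeLa per 60 mm dish, grown to 80–90% confluency, then treated 24 h. Lysed in RIPA buffer with protease inhibitors. Membranes blocked with 2% skim milk in 0.1% Tween 20 for 30 min. Primary antibody 1:1000 overnight at 4 °C; HRP secondary antibody; LC3 forms detected.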

[14] = system: HeLa; test: 24 h MTT assay, HeLa cells; type: cell-based, human; details: read-out: IC50/24h
How it was run: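 HeLa in DMEM with 10% FBS and 1% penicillin/streptomycin, 3 × 10^3 cells/well, grown overnight. Fresh DMSO stocks (Ru content confirmed by ICP‑MS) serially diluted in medium; final DMSO ≤0.1%. 24 h exposure, then MTT 0.5 mg/mL for 3 h. Formazan dissolved in DMSO, A570 read and normalised to untreated wells. IC50 taken from dose–response curves; ≥3 independent experiments of 3 or 6 replicates.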

[15] = system: RIP1 and RIP3 in HeLa cells; test: Western blot of necroptosis marker proteins; type: cell-based, human; details: 24 h
How it was run: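 Western blot for RIP1/RIP3: about 2 × 10^6 HeLa cells at 80–90% confluency were given test compound (10, 20, 40 μM) for 24 h, with shikonin as a reference necroptosis inducer. Cells were lysed in RIPA with protease inhibitors and run on 10/12% SDS-PAGE, then transferred to PVDF. Membranes were blocked in 2% milk, probed with primary antibody (1:1000, overnight, 4 °C), then with HRP secondary antibody (0.75:1000).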

[16] = system: HO• radicals in HeLa cells; test: Flow cytometric quantification of hydroxyl radicals with HPF probe; type: cell-based, human; details: 10 μM, 4 h
How it was run: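 HeLa seeded at 0.75 × 10^6 cells per six‑well plate well, grown overnight, then treated 4 h at 10 μM. Cells trypsinised, washed with ice‑cold PBS and spun at 1200 rpm, 5 min, 4 °C. Probe‑stained cells analysed by flow cytometry, approximately 20,000 cells per sample.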

[17] = Cyclic voltammetry; type: physicochemical; details: acetonitrile, 0.1 M NEt4BF4

## Cc1ccc(C(C)C)cc1.O=C(C=C([O-])C(F)(F)F)[c-]1cccc1.[Cl-].[Fe+2].[Ru+2].c1cc[cH-]c1 [Compound 1, [(η^6-p-cymene)Ru(1,1,1-trifluoro-4-oxo-4-ferrocenyl-but-2-en-2-olate)Cl]]
[1]; A2780 cells
  fold more potent compared to Ru1, Ru3 and Ru4: 3−18 fold
[1]; read-out: IC50 A2780, 72 h continuous exposure, MTT assay
  IC50: 2.5 ± 0.3 µM
[2]
  increase in mitochondrial Ca^2+ level compared to untreated control: ~ 5 fold
[3]; 10-40 μM
  unfolded (polyubiquitinated) proteins: dose-dependent upregulation of unfolded proteins
[3]
  IRE1α and ATF6 levels: significant upregulation of both IRE1α and ATF6
  p-elF2α level (PERK arm): did not increase the level of the downstream protein p-elF2α
[4]
  metal content in nuclear fraction relative to cytoplasmic fraction: ~ 2.5 times
[5]
  log P: 1.1 ± 0.1
[6]
  stability in DMSO: no change was detected in the ^1H NMR spectrum up to 48 h
  stability in DMSO-d6/D2O containing 100 mM NaCl: no significant spectral changes were observed up to 48 h
[7]
  fraction aquated: ~ 95%
[8]; 72 hpf, up to 40 μM
  morphology / visible toxic effects on embryos: morphologically indistinguishable from untreated control embryos; also recorded: did not show any visible toxic effects
[8]; treated at 26 hpf, even at 40 μM dose
  animal viability at 72 hpf: 100%
[9]
  acidic vesicular organelles: did not cause formation and promotion of acidic vesicular organelles
[10]; 5 and 10 μM
  effect on number of viable cells: time-dependent antiproliferative effect
[10]; 20 and 40 μM
  effect on number of viable cells: exerted antitumor activity by killing cells
[11]
  mitochondrial morphology: rounded and punctate
[12]
  metalation of genomic DNA: comparable with that of the classical DNA-targeted Pt drug cisplatin
[13]
  ratio of LC3-II/LC3-I: no increase in the ratio of LC3-II/LC3-I
[14]
  IC50: 38 ± 3 µM
[15]
  expression level of RIP1 and RIP3: increased the expression level of RIP1 and RIP3
[16]
  level of HO• radicals relative to untreated control: ~ 7 fold
[17]
  oxidation potential (vs Fc^+/0): 321 mV
